For assay [1], the target named is Glutamate receptor 1 (Rattus norvegicus, UniProt P19490). As to the kind of experiment: Antagonist activity at rat recombinant GLuR1 expressed in Xenopus oocytes assessed as inhibition of glutamate-induced current by two-electrode voltage-clamp electrophysiology. The format is functional, cell-based, Oocyte. An outline of the steps: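 Two-electrode voltage clamp at −40 mV on Xenopus oocytes expressing rat GluR1, perfused with 90 NaCl, 1.0 KCl, 0.5 BaCl2, 0.005 EDTA, 10 HEPES (mM), pH 7.4, 23°C; activated by 100 μM glutamate. From 20 mM DMSO stocks, 5-7 concentrations, ≥4 oocytes each. Hill fit to mean composite curves normalized to control, minimum usually fixed at 0. Response >75% at 100 μM reported as >300 μM.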
Sequence of Glutamate receptor 1 (P19490 whole entry, the tested form may be a part): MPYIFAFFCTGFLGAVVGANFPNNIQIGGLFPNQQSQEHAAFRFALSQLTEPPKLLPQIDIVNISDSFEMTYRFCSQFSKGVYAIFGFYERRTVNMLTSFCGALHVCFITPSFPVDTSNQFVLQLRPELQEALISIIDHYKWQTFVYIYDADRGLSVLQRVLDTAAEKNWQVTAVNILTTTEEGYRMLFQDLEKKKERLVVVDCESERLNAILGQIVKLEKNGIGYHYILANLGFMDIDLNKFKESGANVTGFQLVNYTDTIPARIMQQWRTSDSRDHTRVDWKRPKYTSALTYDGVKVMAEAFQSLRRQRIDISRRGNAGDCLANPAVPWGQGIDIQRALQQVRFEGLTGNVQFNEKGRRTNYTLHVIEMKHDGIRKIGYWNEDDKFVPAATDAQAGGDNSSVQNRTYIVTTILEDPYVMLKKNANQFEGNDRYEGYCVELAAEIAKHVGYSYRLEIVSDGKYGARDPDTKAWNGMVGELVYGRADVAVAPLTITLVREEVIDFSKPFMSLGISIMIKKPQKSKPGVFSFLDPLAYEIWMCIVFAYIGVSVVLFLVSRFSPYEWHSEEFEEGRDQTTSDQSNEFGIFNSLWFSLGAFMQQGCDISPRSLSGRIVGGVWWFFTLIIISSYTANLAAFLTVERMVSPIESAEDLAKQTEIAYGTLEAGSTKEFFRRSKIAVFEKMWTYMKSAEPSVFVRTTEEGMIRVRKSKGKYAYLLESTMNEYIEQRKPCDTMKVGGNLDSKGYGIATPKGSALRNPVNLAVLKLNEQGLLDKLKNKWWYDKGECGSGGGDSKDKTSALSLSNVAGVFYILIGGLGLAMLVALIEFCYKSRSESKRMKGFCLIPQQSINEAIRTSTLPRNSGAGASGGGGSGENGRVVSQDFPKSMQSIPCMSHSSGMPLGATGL

In assay [2] the target is Glutamate receptor ionotropic, kainate 2 (Rattus norvegicus, UniProt P42260). Description: Antagonist activity at rat recombinant GLuR6 expressed in Xenopus oocytes assessed as inhibition of glutamate-induced current by two-electrode voltage-clamp electrophysiology. In kind it is functional, cell-based. The following applies: oocyte. An outline of the steps:
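Rat GluR6 expressed in Xenopus oocytes, pretreated with 10 μM concanavalin A for 10 min, then activated by 100 μM glutamate. Cells were held at −40 mV in 90 mM NaCl, 1.0 KCl, 0.5 BaCl2, 0.005 EDTA and 10 HEPES, pH 7.4, at 23°C. Compounds were diluted from 20 mM DMSO stocks, final DMSO 0.05-0.5%. Concentration-effect curves were recorded.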
For orientation: Two-electrode voltage clamp holds a large cell at a set potential and records current.

Assay [3] concerns the target Glutamate NMDA receptor; Grin1/Grin2c (Rattus norvegicus, UniProt P35439+Q00961). Description: Antagonist activity at rat recombinant NR1-NR2C receptor expressed in Xenopus oocytes at holding potential of -40mV by two-electrode voltage-clamp electrophysiology. The format is functional, cell-based, Oocyte. The method in brief:
(§1)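 Oocytes expressing rat NR1-1a with NR2A, NR2B, NR2C or NR2D, clamped at −40 mV in Ba2+/HEPES recording solution pH 7.4, 23°C. Current evoked by 100 μM glutamate plus 30 μM glycine. Final DMSO 0.05-0.5%, 5-7 inhibitor concentrations, ≥4 oocytes each. IC50 from Hill fit of normalized mean composite data. […] Some NR2A oocytes given BAPTA-AM or K-BAPTA.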

The target in assay [4] is T1, Ionotropic glutamate receptor NMDA 1/2D (Rattus norvegicus) (UniProt P35439+Q62645). Description: Antagonist activity at rat recombinant NR1-NR2D receptor expressed in Xenopus oocytes at 10 uM at holding potential of -40mV by two-electrode voltage-clamp electrophysiology. The note with it: Oocyte. In kind it is functional, cell-based.
The target in assay [5] is Ionotropic glutamate receptor NMDA 1/2D (Rattus norvegicus, UniProt P35439+Q62645). As to the kind of experiment: Antagonist activity at rat recombinant NR1-NR2D receptor expressed in Xenopus oocytes at holding potential of -40mV by two-electrode voltage-clamp electrophysiology. In kind it is functional, cell-based, Oocyte. An outline of the steps: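 Oocytes expressing rat NR1-1a with NR2A, NR2B, NR2C or NR2D, clamped at −40 mV in Ba2+/HEPES recording solution pH 7.4, 23°C. Current evoked by 100 μM glutamate plus 30 μM glycine. Final DMSO 0.05-0.5%, 5-7 inhibitor concentrations, ≥4 oocytes each. IC50 from Hill fit of normalized mean composite data. Some NR2A oocytes given BAPTA-AM or K-BAPTA.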

Assay [6] has as its target Glutamate NMDA receptor; Grin1/Grin2a (Rattus norvegicus, UniProt P35439+Q00959). As to the kind of experiment: Antagonist activity at rat recombinant NR1-NR2A receptor expressed in Xenopus oocytes at holding potential of -40mV by two-electrode voltage-clamp electrophysiology. In kind it is functional, cell-based, Oocyte. The note with it: read-out: IC50. The method in brief: as §1

The target of assay [7] is T1, Ionotropic glutamate receptor NMDA 1/2D (Rattus norvegicus). As to the kind of experiment: Antagonist activity at rat recombinant NR1-NR2D receptor expressed in Xenopus oocytes at 30 uM at holding potential of -40mV by two-electrode voltage-clamp electrophysiology in presence of up to 1000/300 uM of glutamate/glycine. In kind it is functional, cell-based. The following applies: Oocyte. An outline of the steps:
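NR1/NR2D oocytes held at −40 mV. Inhibition by 30 μM compound was compared with glutamate/glycine at 100/30 μM and raised to 1000/300 μM, to test whether higher agonist surmounts block. n=4.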

For assay [8], the target named is Glutamate NMDA receptor; Grin1/Grin2b (Rattus norvegicus, UniProt P35439+Q00960). Description: Antagonist activity at rat recombinant NR1-NR2B receptor expressed in Xenopus oocytes at holding potential of -40mV by two-electrode voltage-clamp electrophysiology. In kind it is functional, cell-based, Oocyte. The note with it: read-out: IC50. An outline of the steps:
as §1

In assay [9] the target is T1, Ionotropic glutamate receptor NMDA 1/2D (Rattus norvegicus). As to the kind of experiment: Antagonist activity at rat recombinant NR1-NR2D receptor expressed in Xenopus oocytes at 10 uM at holding potential of +40mV by two-electrode voltage-clamp electrophysiology. In kind it is functional, cell-based. The note with it: Oocyte.

Calls of active or inactive are those of the source. The rule behind the calls is not given here.

One compound from ChEMBL document CHEMBL1212913, “Quinazolin-4-one derivatives: A novel class of noncompetitive NR2C/D subunit-selective N-methyl-D-aspartate receptor antagonists” (J Med Chem, 2010) can be followed below.

Sequence of Glutamate NMDA receptor; Grin1/Grin2b (Q00960 whole entry, other chains not shown): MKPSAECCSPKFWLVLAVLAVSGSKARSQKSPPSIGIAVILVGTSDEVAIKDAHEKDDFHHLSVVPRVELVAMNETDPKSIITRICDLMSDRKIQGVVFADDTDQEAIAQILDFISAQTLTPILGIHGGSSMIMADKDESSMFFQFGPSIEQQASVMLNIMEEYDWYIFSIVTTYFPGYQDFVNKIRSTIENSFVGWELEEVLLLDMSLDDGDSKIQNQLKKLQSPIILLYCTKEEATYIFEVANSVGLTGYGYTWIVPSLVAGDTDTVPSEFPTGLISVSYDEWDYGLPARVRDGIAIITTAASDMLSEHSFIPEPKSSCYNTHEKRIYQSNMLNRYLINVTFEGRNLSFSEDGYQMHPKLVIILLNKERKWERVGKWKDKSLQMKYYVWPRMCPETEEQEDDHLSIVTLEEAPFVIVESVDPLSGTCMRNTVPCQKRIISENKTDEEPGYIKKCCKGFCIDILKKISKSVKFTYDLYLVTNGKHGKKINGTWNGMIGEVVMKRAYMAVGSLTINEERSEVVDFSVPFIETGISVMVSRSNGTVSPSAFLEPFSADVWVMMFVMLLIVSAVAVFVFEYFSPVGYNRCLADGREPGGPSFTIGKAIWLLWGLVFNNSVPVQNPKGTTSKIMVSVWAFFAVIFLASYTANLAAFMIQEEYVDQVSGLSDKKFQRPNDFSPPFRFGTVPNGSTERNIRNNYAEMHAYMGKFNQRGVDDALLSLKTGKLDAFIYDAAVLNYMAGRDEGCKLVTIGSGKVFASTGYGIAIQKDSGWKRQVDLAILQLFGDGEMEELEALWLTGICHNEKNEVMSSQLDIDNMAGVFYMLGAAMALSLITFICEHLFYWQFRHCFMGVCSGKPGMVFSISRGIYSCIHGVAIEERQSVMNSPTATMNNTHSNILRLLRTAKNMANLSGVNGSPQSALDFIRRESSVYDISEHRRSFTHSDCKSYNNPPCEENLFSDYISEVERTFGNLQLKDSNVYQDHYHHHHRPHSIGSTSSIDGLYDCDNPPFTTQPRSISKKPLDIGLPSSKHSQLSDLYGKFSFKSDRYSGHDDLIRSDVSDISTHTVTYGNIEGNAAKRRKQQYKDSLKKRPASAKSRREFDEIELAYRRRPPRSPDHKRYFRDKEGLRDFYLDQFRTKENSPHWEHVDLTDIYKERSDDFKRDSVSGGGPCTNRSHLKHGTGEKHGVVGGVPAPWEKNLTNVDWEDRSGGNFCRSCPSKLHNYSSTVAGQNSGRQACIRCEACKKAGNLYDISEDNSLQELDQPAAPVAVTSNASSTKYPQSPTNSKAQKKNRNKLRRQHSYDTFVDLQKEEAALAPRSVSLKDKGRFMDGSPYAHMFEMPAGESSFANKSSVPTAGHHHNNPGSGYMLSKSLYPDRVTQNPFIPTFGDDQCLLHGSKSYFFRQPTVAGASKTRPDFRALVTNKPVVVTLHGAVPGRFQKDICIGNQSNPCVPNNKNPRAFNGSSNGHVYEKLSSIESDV
Sequence of Glutamate receptor ionotropic, kainate 2 (P42260 whole entry): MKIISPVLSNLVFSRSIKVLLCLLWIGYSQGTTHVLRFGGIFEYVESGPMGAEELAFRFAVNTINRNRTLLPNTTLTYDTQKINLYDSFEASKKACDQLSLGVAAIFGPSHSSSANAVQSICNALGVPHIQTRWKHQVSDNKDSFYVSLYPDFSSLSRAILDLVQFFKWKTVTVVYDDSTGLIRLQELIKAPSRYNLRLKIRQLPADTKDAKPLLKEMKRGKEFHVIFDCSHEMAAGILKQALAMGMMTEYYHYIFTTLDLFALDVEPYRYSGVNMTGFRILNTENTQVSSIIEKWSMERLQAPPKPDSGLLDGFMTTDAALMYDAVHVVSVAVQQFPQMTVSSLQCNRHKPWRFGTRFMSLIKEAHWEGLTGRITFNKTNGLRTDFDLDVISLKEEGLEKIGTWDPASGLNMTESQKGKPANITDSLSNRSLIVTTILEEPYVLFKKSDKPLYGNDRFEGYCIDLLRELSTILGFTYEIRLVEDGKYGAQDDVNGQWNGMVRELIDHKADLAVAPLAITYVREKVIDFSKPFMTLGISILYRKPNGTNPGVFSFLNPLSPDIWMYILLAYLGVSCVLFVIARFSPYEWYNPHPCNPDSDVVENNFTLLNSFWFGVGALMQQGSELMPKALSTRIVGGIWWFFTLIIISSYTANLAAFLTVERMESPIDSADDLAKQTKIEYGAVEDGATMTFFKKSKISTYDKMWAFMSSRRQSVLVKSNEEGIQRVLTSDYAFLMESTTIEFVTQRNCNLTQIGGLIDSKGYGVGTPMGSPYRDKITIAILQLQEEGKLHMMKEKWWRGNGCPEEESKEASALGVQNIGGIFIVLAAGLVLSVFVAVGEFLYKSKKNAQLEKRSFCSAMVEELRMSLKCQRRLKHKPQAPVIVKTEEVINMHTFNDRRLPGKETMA
Sequence of Glutamate NMDA receptor; Grin1/Grin2c (Q00961 whole entry, other chains not shown): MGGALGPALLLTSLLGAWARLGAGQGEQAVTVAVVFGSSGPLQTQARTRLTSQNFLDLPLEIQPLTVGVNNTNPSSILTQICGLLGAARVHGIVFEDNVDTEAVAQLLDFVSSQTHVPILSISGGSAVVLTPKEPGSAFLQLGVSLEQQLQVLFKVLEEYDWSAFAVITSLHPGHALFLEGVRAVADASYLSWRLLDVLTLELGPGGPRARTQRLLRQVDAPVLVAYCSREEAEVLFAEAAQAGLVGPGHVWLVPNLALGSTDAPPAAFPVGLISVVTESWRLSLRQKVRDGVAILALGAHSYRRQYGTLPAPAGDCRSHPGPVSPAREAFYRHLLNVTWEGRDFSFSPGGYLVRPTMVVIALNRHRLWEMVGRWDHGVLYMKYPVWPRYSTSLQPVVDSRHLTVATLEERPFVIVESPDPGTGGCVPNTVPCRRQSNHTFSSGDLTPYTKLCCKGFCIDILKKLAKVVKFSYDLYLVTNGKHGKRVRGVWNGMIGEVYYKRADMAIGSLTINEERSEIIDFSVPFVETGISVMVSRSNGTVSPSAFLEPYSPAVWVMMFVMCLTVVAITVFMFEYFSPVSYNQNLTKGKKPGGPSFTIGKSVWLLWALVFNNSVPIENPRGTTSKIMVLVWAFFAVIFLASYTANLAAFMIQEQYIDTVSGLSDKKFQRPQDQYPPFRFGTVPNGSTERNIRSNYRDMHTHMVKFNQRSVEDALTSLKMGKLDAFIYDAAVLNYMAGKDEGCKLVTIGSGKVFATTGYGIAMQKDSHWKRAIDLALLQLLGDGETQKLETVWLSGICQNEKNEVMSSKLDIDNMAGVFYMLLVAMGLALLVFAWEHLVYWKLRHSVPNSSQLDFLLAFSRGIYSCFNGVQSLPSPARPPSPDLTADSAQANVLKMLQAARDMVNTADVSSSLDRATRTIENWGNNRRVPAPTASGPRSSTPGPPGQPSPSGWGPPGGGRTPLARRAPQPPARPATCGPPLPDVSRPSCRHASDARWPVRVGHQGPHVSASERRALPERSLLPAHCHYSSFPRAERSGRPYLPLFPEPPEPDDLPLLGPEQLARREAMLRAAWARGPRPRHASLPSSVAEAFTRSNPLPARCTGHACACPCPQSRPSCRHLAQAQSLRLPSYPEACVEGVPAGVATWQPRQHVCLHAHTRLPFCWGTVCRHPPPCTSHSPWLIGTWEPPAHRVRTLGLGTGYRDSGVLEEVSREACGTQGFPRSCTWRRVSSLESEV

Usually IC50 stands for the concentration needed to halve the response being measured. Turning to `O=C(O)c1ccc(-n2c(/C=C/c3cccc([N+](=O)[O-])c3)nc3ccccc3c2=O)cc1`, the IC50 is 32 µM in assay [1]; “Not Active” in assay [2]; 12 µM in assay [3]; 9 µM in [5]; 21 µM in assay [6]; 30 µM in assay [8]. Also, the result in assay [4], in assay [7] and in [9] was Active.
